Source: ChEMBL document CHEMBL1129982, “Structure-activity relationships in a series of orally active gamma-hydroxy butenolide endothelin antagonists” (J Med Chem, 1997)
pIC50: −log10 of the molar value.

Key:
[1] = target: Endothelin receptor, ET-A/ET-B (Homo sapiens) (UniProt P24530+P25101); assay: Selectivity of compound on ET B with respect to ET A receptor; type: protein assay
Summary of the method: (§1)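 Radioligand binding to cloned human ETA (Ltk⁻ cells) and ETB (CHO-K1 cells) receptors. […] Selectivity expressed as ETB IC50/ETA IC50.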

[2] = target: T1, Endothelin receptor type B (Homo sapiens, UniProt P24530); assay: Binding affinity against human cloned Endothelin B receptor expressed in CHO-K1 cells; type: cell-based; summary of the method: as §1
T1 sequence (P24530 whole entry): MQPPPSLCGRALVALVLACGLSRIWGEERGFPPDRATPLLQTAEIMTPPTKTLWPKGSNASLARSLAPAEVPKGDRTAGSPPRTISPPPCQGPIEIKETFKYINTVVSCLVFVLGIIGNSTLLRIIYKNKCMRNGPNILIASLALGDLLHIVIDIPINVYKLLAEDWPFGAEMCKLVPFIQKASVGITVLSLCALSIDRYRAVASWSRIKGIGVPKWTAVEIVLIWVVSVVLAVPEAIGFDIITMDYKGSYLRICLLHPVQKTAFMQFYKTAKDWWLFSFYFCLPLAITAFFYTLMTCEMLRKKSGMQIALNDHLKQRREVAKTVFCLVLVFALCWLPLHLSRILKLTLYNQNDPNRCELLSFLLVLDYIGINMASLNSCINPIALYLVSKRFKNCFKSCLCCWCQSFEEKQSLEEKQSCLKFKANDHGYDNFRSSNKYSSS

Endothelin-1 receptor = target: T2, Endothelin-1 receptor (Homo sapiens, UniProt P25101); assay: Binding affinity against human cloned endothelin A receptor expressed in LTK-cells; type: cell-based
T2 sequence (P25101 whole entry): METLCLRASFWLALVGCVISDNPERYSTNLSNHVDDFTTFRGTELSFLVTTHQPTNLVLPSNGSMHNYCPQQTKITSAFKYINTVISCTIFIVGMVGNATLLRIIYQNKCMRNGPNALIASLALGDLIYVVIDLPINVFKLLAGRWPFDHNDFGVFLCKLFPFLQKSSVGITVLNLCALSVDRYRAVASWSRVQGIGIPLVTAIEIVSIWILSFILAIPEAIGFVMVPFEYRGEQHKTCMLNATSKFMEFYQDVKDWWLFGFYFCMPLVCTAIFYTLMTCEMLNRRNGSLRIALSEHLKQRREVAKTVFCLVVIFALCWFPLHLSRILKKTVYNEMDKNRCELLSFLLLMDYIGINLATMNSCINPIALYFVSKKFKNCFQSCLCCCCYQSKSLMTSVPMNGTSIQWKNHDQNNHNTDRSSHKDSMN
Summary of the method: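 Radioligand binding to cloned human ETA (Ltk⁻ cells) and ETB (CHO-K1 cells) receptors. Selectivity expressed as ETB IC50/ETA IC50.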

[3] = Area under the concentration-time curve from time zero to infinity after intravenous administration of 2.5 mg/kg in dogs; type: ADME, organism-based, Canis lupus familiaris; design: dose 2.5 mg/kg, route intravenous; conditions: dog, in vivo
Summary of the method: (§2)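 Four male beagle dogs, fed, single 2.5 mg/kg iv dose within a three-way crossover. Serial heparinized plasma sampled to 24 h. Drug recovered by reverse-phase solid-phase extraction and measured by HPLC with fluorescence detection (ex 312, em 430 nm); LOQ 10 ng/mL.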

[4] = Absolute oral bioavailability in oral (5 mg/kg) fed dogs; type: ADME, organism-based, Canis lupus familiaris; conditions: dog, in vivo
Summary of the method: (§3)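 Three-way crossover in four male beagles: single 2.5 mg/kg iv dose (fed) or 5 mg/kg oral capsule, fed or fasted. Serial heparinized plasma taken up to 24 h. Drug isolated by reverse-phase SPE, quantified by C18 HPLC with fluorescence (ex 312, em 430 nm), LOQ 10 ng/mL. Noncompartmental analysis. […] AUC by trapezoidal rule extrapolated to infinity. F from dose-normalized po/iv AUC ratio.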

[5] = Mean of apparent terminal phase elimination half-life in oral (5 mg/kg) fed dogs; type: ADME, organism-based, Canis lupus familiaris; conditions: dog, in vivo; summary of the method: as §3
[6] = Time to reach maximum observed concentration in oral (5 mg/kg) fed dogs; type: ADME, organism-based, Canis lupus familiaris; conditions: dog, in vivo; summary of the method: as §3
[7] = Maximum observed concentration in oral (5 mg/kg) fed dogs; type: ADME, organism-based, Canis lupus familiaris; design: dose 5 mg/kg, route oral; conditions: dog, in vivo; summary of the method: as §3
[8] = Maximum observed concentration in oral (5 mg/kg) fasted dogs; type: ADME, organism-based, Canis lupus familiaris; design: dose 5 mg/kg, route oral; conditions: dog, in vivo; summary of the method: as §3
[9] = Time to reach maximum observed concentration in oral (5 mg/kg) fasted dogs; type: ADME, organism-based, Canis lupus familiaris; conditions: dog, in vivo; summary of the method: as §3
[10] = Area under the concentration-time curve from time zero to infinity in oral (5 mg/kg) fed dogs; type: ADME, organism-based, Canis lupus familiaris; conditions: dog, in vivo; summary of the method: as §3
[11] = Area under the concentration-time curve from time zero to infinity in oral (5 mg/kg) fasted dogs; type: ADME, organism-based, Canis lupus familiaris; conditions: dog, in vivo; summary of the method: as §3
[12] = Mean of apparent terminal phase elimination half-life after intravenous administration of 2.5 mg/kg in dogs; type: ADME, organism-based, Canis lupus familiaris; design: dose 2.5 mg/kg, route intravenous; conditions: dog, in vivo; summary of the method: as §2
[13] = Absolute oral bioavailability in oral (5 mg/kg) fasted dogs; type: ADME, organism-based, Canis lupus familiaris; conditions: dog, in vivo; summary of the method: as §3
[14] = Mean of apparent terminal phase elimination half-life in oral (5 mg/kg) fasted dogs; type: ADME, organism-based, Canis lupus familiaris; conditions: dog, in vivo; summary of the method: as §3
[15] = target: T1, Endothelin receptor type B; assay: Inhibition of Endothelin B receptor mediated (ET-3) release of arachidonic acid from human cloned receptors expressed in CHO-K1 cells; type: cell-based
Summary of the method: (§4)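 Arachidonic acid release assay. ETA: rabbit renal artery vascular smooth muscle cells stimulated with ET-1. ETB: recombinant human receptors in CHO-K1 cells stimulated with ET-3.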

Rattus norvegicus = assay: In vivo effect at 10 mg/kg on MABP in anesthetized ganglionic-blocked rats versus ET-1 (0.3 nmol/kg, iv) baseline; type: functional
Summary of the method: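 Rats dosed orally by gavage at 10 mg/kg. Ganglionic blockade with mecamylamine given 15 min later (baseline MABP 80–90 mmHg). ET-1 challenge (0.3 nmol/kg iv) 15 min after that. Reduction of the peak pressor response, about 5 min post ET-1, scored against vehicle-treated controls.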

[16] = target: T1, Endothelin receptor type B; assay: Inhibition of Endothelin B receptor mediated (ET-3) release of arachidonic acid from human cloned receptors / CHO-K1 cells; In active; type: cell-based; summary of the method: as §4

| Structure (SMILES) | pIC50 [2] | pIC50 (Endothelin-1 receptor) | also measured |
| --- | --- | --- | --- |
| COc1ccc(C2(O)OC(=O)C(c3ccc4c(c3)OCO4)=C2Cc2cc(OC)c(OC)c(OC)c2)cc1C (configuration not stated) | 6.62 | 9.30 | Selectivity [1]: 480 |
| COc1ccc(C2(O)OC(=O)C(c3ccc4c(c3)OCO4)=C2Cc2cc(OC)c(OC)c(OC)c2)cc1 (configuration not stated) [PD-156707] | – | – | AUC(0-inf) [3]: 1500 ng·h/mL; bioavailability [4]: 20%; half-life [5]: 1.9 h; Tmax [6]: 2.5 h; Cmax [7]: 480 ng/mL; Cmax [8]: 1520 ng/mL; Tmax [9]: 0.69 h; AUC(0-inf) [10]: 590 ng·h/mL; AUC(0-inf) [11]: 2000 ng·h/mL; half-life [12]: 0.62 h; bioavailability [13]: 67%; half-life [14]: 1.2 h |
| COc1ccc(C2OC(=O)C(c3ccc4c(c3)OCO4)=C2Cc2ccccc2)cc1 (configuration not stated) | < 5.60 | 6.15 | – |
| COc1ccc(C(=O)/C(Cc2ccc(NC(C)=O)cc2)=C(\C(=O)O)c2ccc3c(c2)OCO3)cc1 | – | – | pIC50 [15]: 5.09 |
| COc1ccc(C2(O)OC(=O)C(c3ccc4c(c3)OCO4)=C2Cc2ccc(O)cc2)cc1 (configuration not stated) | < 6.60 | 8.10 | – |
| COc1ccc(C2(O)OC(=O)C(c3ccc4c(c3)OCO4)=C2Cc2ccc([N+](=O)[O-])cc2)cc1 (configuration not stated) | 4.77 | 6.10 | – |
| COc1ccc(C(=O)/C(Cc2cc(OC)c(OC)c(OC)c2)=C(\C(=O)[O-])c2ccc3c(c2)OCO3)cc1C.[Na+] | – | – | pIC50 [15]: 5.72; Pressor response (Rattus norvegicus): 53% |
| COc1ccc(C2(O)OC(=O)C(c3cc(OC)c4c(c3)OCO4)=C2Cc2cc(OC)c(OC)c(OC)c2)cc1 (configuration not stated) | 6.59 | 9.30 | Selectivity [1]: 520 |
| COc1ccc(C(=O)/C(Cc2cc(OC)c(OC)c(OC)c2)=C(\C(=O)O)c2cc(OC)c3c(c2)OCO3)cc1C | – | – | pIC50 [15]: 7.17 |
| COc1ccc(C2(O)OC(=O)C(c3ccc4c(c3)OCO4)=C2Cc2cccc(C(=O)O)c2)cc1 (configuration not stated) | < 5.60 | 7.30 | – |
| CCc1ccc(C2(O)OC(=O)C(c3ccc4c(c3)OCO4)=C2Cc2ccccc2)cc1 (configuration not stated) | < 5.60 | 6.20 | – |
| CSc1ccc(C2(O)OC(=O)C(c3ccc4c(c3)OCO4)=C2Cc2ccccc2)cc1 (configuration not stated) | < 5.60 | 6.77 | – |
| COc1ccc(C2(OC)OC(=O)C(c3ccc4c(c3)OCO4)=C2Cc2cc(OC)c(OC)c(OC)c2)cc1 (configuration not stated) | < 5.60 | 6.22 | – |
| COc1ccc(C2(O)OC(=O)C(c3ccc4c(c3)OCO4)=C2Cc2cccc3ccccc23)cc1 (configuration not stated) | < 5.60 | 7.74 | – |
| COc1ccc(C2(O)OC(=O)C(c3ccc4c(c3)OCO4)=C2Cc2ccc(OC)c(OC)c2OC)cc1 (configuration not stated) | 5.70 | 7.92 | – |
| COc1ccc(C2(O)OC(=O)C(c3ccc4c(c3)OCO4)=C2Cc2ccc(S(C)(=O)=O)cc2)cc1 (configuration not stated) | 5.52 | 8.40 | – |
| CCOc1cc(CC2=C(c3ccc4c(c3)OCO4)C(=O)OC2(O)c2ccc(OC)cc2)cc(OCC)c1OCC (configuration not stated) | 6.35 | 9.92 | Selectivity [1]: 3700 |
| COc1ccc(C(=O)/C(Cc2ccccc2)=C(\C(=O)[O-])c2cc(OC)c3c(c2)OCO3)cc1.[Na+] | – | – | pIC50 [15]: 4.80; Pressor response (Rattus norvegicus): 76% |
| O=C1OC(O)(c2ccc(C(=O)O)cc2)C(Cc2ccccc2)=C1c1ccc2c(c1)OCO2 (configuration not stated) | < 5.60 | < 4.60 | – |
| COc1ccc(C2(O)OC(=O)C(c3ccc4c(c3)OCO4)=C2CC2CCCC2)cc1 (configuration not stated) | 6.20 | 8.00 | – |
| COc1ccc(C2(O)OC(=O)C(c3ccc4c(c3)OCO4)=C2Cc2ccc(SC)cc2)cc1 (configuration not stated) | < 5.60 | 8.41 | – |
| COc1ccc(C2(O)OC(=O)C(c3ccc4c(c3)OCO4)=C2CC2CCCCC2)cc1 (configuration not stated) | 6.65 | 7.89 | – |
| COc1ccc(C(=O)/C(Cc2ccccc2)=C(\C(=O)[O-])c2ccc3c(c2)OCO3)cc1.C[N+](C)(C)CCO | – | – | pIC50 [15]: 4.66; Pressure response (Rattus norvegicus): 80% |

Continued, in another order:

| pIC50 [2] | pIC50 (Endothelin-1 receptor) | Structure (SMILES) | also measured |
| --- | --- | --- | --- |
| < 5.60 | 6.62 | COc1ccc(C2(O)OC(=O)C(c3cc(OC)ccc3OC)=C2Cc2ccccc2)cc1 (configuration not stated) | – |
| 4.92 | 7.05 | COc1ccc(C2(O)OC(=O)C(c3cccc(OC)c3)=C2Cc2ccccc2)cc1 (configuration not stated) | – |
| 4.57 | – | O=C1OC(O)(c2ccc(Cl)cc2)C(Cc2ccccc2)=C1c1ccc2c(c1)OCO2 (configuration not stated) | IC50 [16]: Not Active |
| 5.28 | 7.34 | COc1ccc(C2(O)OC(=O)C(c3cc(OC)cc(OC)c3)=C2Cc2ccccc2)cc1 (configuration not stated) | – |
| < 5.60 | 7.89 | COc1ccc(C2(O)OC(=O)C(c3ccc4c(c3)OCO4)=C2Cc2ccccc2)c(OC)c1 (configuration not stated) | – |
| 6.59 | 8.52 | COc1ccc(C2(O)OC(=O)C(c3ccc4c(c3)OCO4)=C2Cc2cccc(OC)c2)cc1 (configuration not stated) | – |
| 4.96 | 5.94 | CC(C)Oc1ccc(C2(O)OC(=O)C(c3ccc4c(c3)OCO4)=C2Cc2ccccc2)cc1 (configuration not stated) | – |
| 5.35 | 7.60 | COc1cc(C2(O)OC(=O)C(c3ccc4c(c3)OCO4)=C2Cc2ccccc2)cc(OC)c1OC (configuration not stated) | – |
| 4.74 | 7.96 | COc1ccc(C2(O)OC(=O)C(c3ccc4c(c3)OCO4)=C2Cc2ccccc2)cc1OC (configuration not stated) | – |
| 4.74 | 6.30 | COc1cccc(C2(O)OC(=O)C(c3ccc4c(c3)OCO4)=C2Cc2ccccc2)c1 (configuration not stated) | – |
| < 4.60 | 7.15 | COc1ccc(C2(O)OC(=O)C(c3ccc4c(c3)OCO4)=C2Cc2cccc([N+](=O)[O-])c2)cc1 (configuration not stated) | – |
| 5.80 | 5.89 | COc1ccc(C2(O)OC(=O)C(c3cc(OC)c(OC)c(OC)c3)=C2Cc2ccccc2)cc1 (configuration not stated) | – |
| 5.85 | 8.09 | COc1ccc(C2(O)OC(=O)C(c3cc(OC)c4c(c3)OCO4)=C2Cc2ccccc2)cc1C (configuration not stated) | – |
| < 5.60 | 7.85 | COc1ccc(C2(O)OC(=O)C(c3ccc4c(c3)OCO4)=C2Cc2ccc3ccccc3c2)cc1 (configuration not stated) | – |
| < 5.60 | 6.40 | COC(=O)c1ccc(C2(O)OC(=O)C(c3ccc4c(c3)OCO4)=C2Cc2ccccc2)cc1 (configuration not stated) | – |
